An excerpt weighted towards active compounds, which were near 1.8% of everything screened.
Platelet DG rel: platelet dense granule release activity; human platelet-rich plasma, SFLLRN dense granule ATP release, luminescence; inhibition, %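 (compounds screened at 7.5 µM in platelet-rich plasma)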; 300,000 tested, 0.22% active;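 active = mean replicate score, as percent of positive control, at or above 50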
Wee1 degr inh: human Wee1 degradation inhibition, primary screen; P30291; reporter increase, % at 5 µM; HeLa Luc-Wee1K328M stability, luciferase luminescence; 100% = proteasome inhibitor MG132 effect; 220,000 tested, 1.2% active; AID 1321;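 active = activation above the mean of all tested compounds plus 3 SD, set per screening run, cut at about 8.8% in these data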;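 also: cells exposed to compound for 20 h before luminescence read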
Thrombin inh: thrombin (human) inhibition. inhibition, % at 5 µM. AID 1046. 220,000 tested, 0.26% active. P00734. alpha-thrombin, Boc-VPR-AMC fluorogenic substrate cleavage;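 active = inhibition at or above 40%; inactive = inhibition below 40%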
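System: Human alpha-thrombin protein | Medium: pH 7.5 Tris (50 mM) with NaCl 150 mM, Tween 20 0.05% | Times: Enzyme reaction carried out at room temperature | Detection: AMC fluorescence, 355/460 nm | Evaluation: Percent inhibition scaled between no-compound controls and no-enzyme blanks | Benchmarks: Enzyme without compound as high, wells lacking enzyme as low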
KLK5 inh: inhibitors of human kallikrein 5; Q9Y337; recombinant hK5, fluorogenic AMC substrate cleavage; inhibition, % at 5 µM; 210,000 tested, 0.59% active; AID 873;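 active = inhibition of 40% or more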
FXIa inh: inhibitors of human coagulation factor XIa; purified FXIa, Boc-Glu-Ala-Arg-AMC fluorogenic substrate; 220,000 tested, 0.14% active; P03951; inhibition, % at 5 µM; AID 798;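 active = inhibition of at least 40%; inactive = inhibition below 40%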;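 also: fluorescence of freed AMC excited at 355 nm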
FXIIa inh: blocks human coagulation factor XIIa protease activity; inhibition, % at 5 µM; purified FXIIa, Boc-QGR-AMC fluorogenic substrate, 2 h; P00748; 220,000 tested, 0.3% active; in the data active = inhibition above about 40%
Target sequence (P00748 20-372 limits assumed): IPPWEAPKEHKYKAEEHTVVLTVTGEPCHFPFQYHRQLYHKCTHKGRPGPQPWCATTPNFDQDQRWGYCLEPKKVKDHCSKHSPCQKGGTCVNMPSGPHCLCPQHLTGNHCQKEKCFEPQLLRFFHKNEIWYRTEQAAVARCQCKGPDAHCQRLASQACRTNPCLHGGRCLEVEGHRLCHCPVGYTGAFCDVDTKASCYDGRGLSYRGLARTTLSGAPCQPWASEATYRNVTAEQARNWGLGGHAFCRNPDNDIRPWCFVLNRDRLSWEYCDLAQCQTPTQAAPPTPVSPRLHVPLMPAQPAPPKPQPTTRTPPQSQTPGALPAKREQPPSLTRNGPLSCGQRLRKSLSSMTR
Target sequence (P00748 373-615 limits assumed): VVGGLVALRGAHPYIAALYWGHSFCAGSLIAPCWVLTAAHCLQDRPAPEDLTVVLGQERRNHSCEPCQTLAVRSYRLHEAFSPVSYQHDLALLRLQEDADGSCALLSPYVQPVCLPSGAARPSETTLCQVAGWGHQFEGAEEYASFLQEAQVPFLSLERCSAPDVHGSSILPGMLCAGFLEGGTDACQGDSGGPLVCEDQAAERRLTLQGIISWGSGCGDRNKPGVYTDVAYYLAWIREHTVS
Each line names hits and unclear results; the compound was inactive in the other large screens; ! = not confirmed by another sample.

CN1CCN(S(=O)(=O)c2ccc(Cl)s2)CC1	none (no result: Wee1 degr inh, Thrombin inh, KLK5 inh, FXIa inh, FXIIa inh)
CN(C)c1ccc(C(=S)N2CCOCC2)cc1	FXIIa inh 45.0 (no result: Platelet DG rel)
Cc1ccc(N2Cc3ccccc3C2=S)cc1	Wee1 degr inh 10.1
Cn1c(CN2CCOCC2)nc2cc(NC(=O)COc3ccccc3)ccc21	none (no result: Platelet DG rel)
Cc1ccc(-c2n[nH]c(=S)nc2-c2ccc(C)cc2)cc1	none (no result: Wee1 degr inh, Thrombin inh, KLK5 inh, FXIa inh, FXIIa inh)
NC(=O)NC(=O)CC1S/C(=N/N=C2\CSC(=O)N2)NC1=O (stereo not drawn)	none
COc1ccc2ccccc2c1/C=N/NC(=O)c1sc(N)c(C#N)c1C	KLK5 inh 63.5
C=C1CCC[C@]2(C)C[C@H]3OC(=O)C(CNC(C)(CO)CO)[C@H]3CC12 (stereo partly drawn)	none (no result: Wee1 degr inh, Thrombin inh, KLK5 inh, FXIa inh, FXIIa inh)
Cn1c(/C=C/c2cccc([N+](=O)[O-])c2)c([N+](=O)[O-])c(=O)n(C)c1=O	none (no result: Wee1 degr inh, Thrombin inh, KLK5 inh, FXIa inh, FXIIa inh)
O=C(Nn1cnnc1)c1ccccc1CCc1ccccc1	Platelet DG rel 62
O=C(CSc1cccs1)Nc1ccc(Cl)cc1	Wee1 degr inh 10.3
CCn1cc(C(=O)NCc2ccco2)c(=O)c2cc(S(=O)(=O)N3CCCC3)ccc21	Thrombin inh 83
CN1C2CCC1CC(NC(=O)CSc1ccc(C(C)(C)C)cc1)C2 (stereo not drawn)	Wee1 degr inh 9.6
C=CCOC(=O)C1=C(C)NC(=O)NC1c1ccc2c(c1)OCO2 (stereo not drawn)	none (no result: Wee1 degr inh, Thrombin inh, KLK5 inh, FXIa inh, FXIIa inh)
Cn1c(SCC(=O)NC2CCCC2)nnc1-c1ccc(S(=O)(=O)N2CCOCC2)cc1	Thrombin inh 44.9
CCOC(=O)N1CCN(C/C(Cl)=C/c2ccccc2)CC1	none (no result: Wee1 degr inh, Thrombin inh, KLK5 inh, FXIa inh, FXIIa inh)
COc1cccc(-c2nc(CCl)cs2)c1	none
CCn1cc(C2=NC(c3ccccc3)CO2)c2ccccc21 (stereo not drawn)	Wee1 degr inh 38.5
CCOc1ccc(Br)cc1S(=O)(=O)Nc1ccc(Cl)c(S(=O)(=O)N(CC)c2ccccc2)c1	none
C/C(=N\NC(=O)c1nnn(-c2nonc2N)c1C(C)C)c1cc(C)sc1C	none (no result: Wee1 degr inh, Thrombin inh, KLK5 inh, FXIa inh, FXIIa inh)
NC(=O)c1c(NC(=O)C2CCCO2)sc2c1CCCCC2 (stereo not drawn)	none
O=C(COc1ccc([N+](=O)[O-])cc1)NCc1cccnc1	Wee1 degr inh 9.2
Cc1ccc(NC(=O)Cc2noc3ccccc23)c(C)c1	none
Nc1cc(-c2ccccc2)ccc1O	Wee1 degr inh 10.1!
CC(C)c1ccccc1NS(C)(=O)=O	Wee1 degr inh 16.0
COc1ccccc1/C=N/NC(=O)c1ccc(CN2C(=O)c3cccc4cccc2c34)cc1	Wee1 degr inh 9.0
CC1(C)C2CCC(C2)C1(C)N=C1OC(CCl)CS1 (stereo not drawn)	KLK5 inh 51.9, FXIa inh 52.5
COc1cccc(C(=O)SC2=NCCS2)c1	KLK5 inh 60.0
CN(C)S(=O)(=O)Oc1ccsc1C(=O)Nc1ccc(C(F)(F)F)cc1	none
CCN(CC)S(=O)(=O)c1ccc2c(c1)c(=O)c(C(=O)NCCCN(C)c1ccccc1)cn2C	none
CN1CCN(S(=O)(=O)c2ccc(Br)s2)CC1	FXIIa inh 47.8
COc1ccc(N2CCCn3c2nc2c3c(=O)n(Cc3ccc(C)cc3)c(=O)n2C)c(OC)c1	FXIIa inh 53.7
Cc1c(N2C(=O)c3ccccc3C2=O)c(=O)n(-c2ccccc2)n1C	none
COc1ccc(NC(=O)C2(S(=O)(=O)c3ccc(C)cc3)CC2)cc1OC	none (no result: Wee1 degr inh, Thrombin inh, KLK5 inh, FXIa inh, FXIIa inh)
O=C(Cc1ccccc1)NN1C(=O)/C(=C/c2ccccc2C(=O)O)SC1=S	none (no result: KLK5 inh)
O=C1OCc2ccc(NC(=O)c3c(F)cccc3Cl)cc21	none (no result: Wee1 degr inh, Thrombin inh, KLK5 inh, FXIa inh, FXIIa inh)
CC1Cc2ccccc2N1C(=O)CSc1nn2c(=O)c(C(C)(C)C)nnc2s1 (stereo not drawn)	Wee1 degr inh 10.4 (no result: FXIIa inh)
CCOC(=O)C1(Cc2cccc(F)c2)CCN(C(=O)Cn2cnnn2)CC1	FXIIa inh 44.5
CN(C)S(=O)(=O)Oc1ccsc1C(=O)Nc1cccc(Cl)c1	FXIIa inh 47.3
O=C(NNc1cc(Cl)ccc1Cl)c1c(F)cccc1Cl	FXIIa inh 42.3
CCOc1cc(S(=O)(=O)N2CCN(CC)CC2)ccc1Cl	none
CC(C)OC(=O)CCCCCN1C(=O)CSC1=S	Wee1 degr inh 9.0
CN1CCN(CC(=O)Nc2ccc([N+](=O)[O-])cc2Br)CC1	none
COc1ccc(C2C3C(=O)N(Cc4ccccc4)C(=O)C3ON2c2ccccc2)c(OC)c1OC (stereo not drawn)	KLK5 inh 52.3 (no result: Platelet DG rel)
Cc1ccc(-c2[nH]ncc2C(=O)c2ccc(Br)cc2)c(O)c1	none (no result: Wee1 degr inh, Thrombin inh, KLK5 inh, FXIa inh, FXIIa inh)
CC(=O)Oc1ccc(-c2nc(-c3cccnc3)no2)cc1	Platelet DG rel 79.2
CC(CCCC(C)(C)O)NC(=O)c1cc(COc2ccc3ncccc3c2)on1 (stereo not drawn)	none
CC1CCN(c2nc3c(c(=O)[nH]c(=O)n3C)n2CCSc2nc3ccccc3o2)CC1	none
COc1ccc(CC(NC(C)=O)C(=O)NC2CCN(c3nc(C)cc(C)c3C#N)CC2)c(OC)c1 (stereo not drawn)	Wee1 degr inh 9.4
COc1cc(-c2nc3ccccn3c2/N=C/c2cccc(F)c2)ccc1O	none
CCCCc1nc2ccccc2c(NC(=O)CNC(C)(C)C)c1CCC	Thrombin inh 42
CCCN(CCC)CCCNC(=O)CS(=O)Cc1nc(-c2ccc(OC)c(OC)c2)oc1C (stereo not drawn)	none
CCC(=O)n1nc(-c2ccc(Cl)cc2)nc1SC	Thrombin inh 56.8
O=C(CN(C(=O)C1CSC(=O)C1)c1cccc(F)c1)NC1CCCC1 (stereo not drawn)	Wee1 degr inh 9.2
COc1ccc(C=O)cc1Oc1nc(Cl)ncc1F	none
Cc1nonc1C(=O)N/N=C/c1ccc(O)cc1O	Platelet DG rel 95.8
Cn1nnnc1SCc1ccc(Cl)cc1	Wee1 degr inh 12.7
CC1CN(c2nc3ccccc3nc2C(C#N)C(=O)OC2CCCCC2)CC(C)O1 (stereo not drawn)	KLK5 inh 64.2
Cc1ccc(S(=O)(=O)n2nc(C)cc2C)cc1	KLK5 inh 43.0
Fc1ccc(N/N=C/C=C/c2ccccc2)c(F)c1	Wee1 degr inh 10.4
Cc1ccc(S(=O)(=O)Nc2ccccn2)cc1[N+](=O)[O-]	none
O=C1CN(CC(=O)N2CCOCC2)c2ccccc2O1	KLK5 inh 42.3
Cc1c(N2C(=O)c3ccc(F)cc3C2=O)c(=O)n(-c2ccccc2)n1C	Wee1 degr inh 9.6
CCCC(=O)n1nc(-c2ccc(Cl)cc2)nc1SC	Thrombin inh 52.2
CCOC(=O)CC(N)c1cccc([N+](=O)[O-])c1 (stereo not drawn)	none (no result: KLK5 inh)
CN=C(Nc1cccc(Cl)c1)SC1CC(=O)N(c2ccc(OC)cc2)C1=O (stereo not drawn)	none
CCc1ccc(Nc2ccc(S(=O)(=O)N3CCOCC3)cc2[N+](=O)[O-])cc1	Wee1 degr inh 9.7
COC(=O)c1ccc(NC(=O)CCNS(=O)(=O)c2cccc3nonc23)cc1	Wee1 degr inh 9.1
COc1ccc(NC(=O)CCNS(=O)(=O)c2cccc3nonc23)cc1	none (no result: Wee1 degr inh, Thrombin inh, KLK5 inh, FXIa inh, FXIIa inh)
